Experimental data of several laboratories.
Compare with care: the assays were run in different laboratories.

SMILES | target or system | test | system | setting | quantity | value
Cc1ncc2n1-c1ccc(Cl)cc1C(c1ccccc1F)=NC2 |  | metabolic stability | human, hepatocytes | 1 µM, 4 h | compound remaining | 26%
COc1cc([C@@H]2c3cc4c(cc3[C@H](O)[C@H]3COC(=O)[C@H]23)OCO4)cc(OC)c1OC | L6 | cell growth or viability, resazurin |  | 70 h | IC50 | 0.05 µM
Cc1ncc2n1-c1ccc(Cl)cc1C(c1ccccc1F)=NC2 |  | metabolic stability | human, liver microsomes | 1 µM, 30 min | compound remaining | < 7%
Cc1nc(C(=O)N2CCC[C@H]2C(=O)N[C@@H](CCC2CCCCC2)C(=O)N[C@@H](CC(C)C)C(=O)NC(C)(C)C(=O)N[C@@H](CC(C)C)C(=O)N(C)[C@@H](CC(C)C)C(=O)NC(C)(C)C(=O)NC(C)(C)C(=O)NCCC(=O)NC2(CN(C)C)CCC2)co1 | L6 | cell growth or viability, resazurin |  | 68 h | IC50 | > 8.45 µM
COc1cc([C@@H]2c3cc4c(cc3[C@H](O)[C@H]3COC(=O)[C@H]23)OCO4)cc(OC)c1OC | L6 | cell growth or viability, resazurin |  | 72 h | IC50 | 0.169 µM
Cc1nccn1CCCCOc1cc2oc(=O)ccc2cc1O | HepG2.2.15 | cell growth or viability, MTT |  | 9 days | CC50 | > 648 µM
CCOC(=O)c1ncn2c1[C@H](C)N=C(c1ccccc1F)c1cc(C3CC3)ccc1-2 |  | metabolic stability | human, liver microsomes | 20 min | compound remaining | < 5%
N=c1c2c(-c3ccccc3)c(-c3ccccc3)n(Cc3ccccc3)c2ncn1[C@H]1CC[C@H](O)CC1 |  | metabolic stability | human, hepatocytes | 1 µM, 4 h | compound remaining | 86%
O=c1ccc2cc(O)c(OCCCCCn3ccnc3)cc2o1 | HepG2.2.15 | cell growth or viability, MTT |  | 9 days | CC50 | 140 µM
C#Cc1ccc2c(c1)C(c1ccccc1F)=N[C@@H](C)c1c(C(=O)OCC(F)(F)F)ncn1-2 |  | metabolic stability | human, liver microsomes | 10 min | compound remaining | < 5%
